The results in this text go back to ChEMBL document CHEMBL1154837, “Identification of antibacterial and antifungal pharmacophore sites for potent bacteria and fungi inhibition: indolenyl sulfonamide derivatives” (Eur J Med Chem, 2010).

Structures are written as SMILES. In brackets after ≈: the same amount, converted by molar mass.

In general, MIC refers to the smallest concentration in the dilution series that meets the test's criterion for growth inhibition. A higher MIC goes with a need for much substance.

For experiment [1], the system named is Fusarium solani. As to the kind of experiment: Antimicrobial activity against Fusarium solani at 200 ug/ml after 7 days. In kind it is functional. The settings on record: 168 h. The essentials:
(§1)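 Sabouraud dextrose agar was seeded with fungal spore suspension at 10^5 cfu/mL and poured into Petri plates. Discs soaked with compound at 200 µg/mL in DMSO were placed on the agar surface. Plates were incubated at 32 °C for seven days. Results were recorded as % inhibition, with miconazole and amphotericin B as reference drugs.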

The test system of experiment [2] is Candida albicans. As to the kind of experiment: Antimicrobial activity against Candida albicans at 200 ug/ml after 7 days. In kind it is functional. The conditions noted are these: 168 h. The essentials: as §1
The subject of experiment [3] is Escherichia coli. Nature of the experiment: Antimicrobial activity against Escherichia coli after 24 hrs by disk diffusion assay. In kind it is functional. The essentials: (§2)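 MIC by disc diffusion, using discs prepared with 10, 25, 50 and 100 µg/mL of compound.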
On the technique in general: In agar diffusion tests the substance spreads into inoculated agar from a disc or well.

Experiment [4] has as its system Bacillus subtilis. As to the kind of experiment: Antimicrobial activity against Bacillus subtilis at 1 mg/ml by agar-well diffusion method. In kind it is functional. The settings on record: read-out: IZ. The essentials:
(§3)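 Agar-well diffusion on nutrient agar. The surface was swabbed with 2–8 h old inocula of about 10^4–10^6 CFU/mL. Wells were 6 mm across and at least 24 mm apart. Each well received sample at 1 mg/mL in DMSO. DMSO served as negative control and imipenem as positive control. Plates were incubated at 37 °C for 24 h, and the diameter of the complete-inhibition zone was measured in mm.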

For experiment [5], the system named is Staphylococcus aureus. As to the kind of experiment: Antimicrobial activity against Staphylococcus aureus at 1 mg/ml by agar-well diffusion method. In kind it is functional. The conditions noted are these: read-out: IZ. The essentials:
as §3

Experiment [6] has as its system Nakaseomyces glabratus. As to the kind of experiment: Antimicrobial activity against Candida glabrata at 200 ug/ml after 7 days. The conditions noted are these: 168 h. In kind it is functional. The essentials: as §1
Experiment [7] has as its system Shigella flexneri. Nature of the experiment: Antimicrobial activity against Shigella flexneri at 1 mg/ml by agar-well diffusion method. The settings on record: read-out: IZ. In kind it is functional. The essentials:
as §3

In experiment [8] the test system is Salmonella enterica. Nature of the experiment: Antimicrobial activity against Salmonella typhi after 24 hrs by disk diffusion assay. In kind it is functional, Salmonella enterica subsp. enterica serovar Typhi.
In experiment [9] the test system is Salmonella enterica. As to the kind of experiment: Antimicrobial activity against Salmonella typhi at 1 mg/ml by agar-well diffusion method. In kind it is functional, Salmonella enterica subsp. enterica serovar Typhi. The conditions noted are these: read-out: IZ. The essentials:
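Agar-well diffusion on nutrient agar. Plates were swabbed with 2–8 h old inoculum at about 10^4–10^6 CFU/mL, and 6 mm wells were cut at least 24 mm apart. Test sample 1 mg/mL in DMSO. DMSO served as negative control and imipenem as positive control. Plates were incubated at 37 °C for 24 h, and the diameter of complete-inhibition zones was measured (mm).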

The subject of experiment [10] is Pseudomonas aeruginosa. Nature of the experiment: Antimicrobial activity against Pseudomonas aeruginosa at 1 mg/ml by agar-well diffusion method. In kind it is functional. The conditions noted are these: read-out: IZ. The essentials: as §3
Experiment [11] has as its system Aspergillus flavus. Nature of the experiment: Antimicrobial activity against Aspergillus flavus at 200 ug/ml after 7 days. In kind it is functional. The conditions noted are these: 168 h. The essentials: as §1
Experiment [12] deals with Escherichia coli. As to the kind of experiment: Antimicrobial activity against Escherichia coli at 1 mg/ml by agar-well diffusion method. In kind it is functional. The conditions noted are these: read-out: IZ. The essentials:
as §3

For experiment [13], the system named is Shigella flexneri. As to the kind of experiment: Antimicrobial activity against Shigella flexneri after 24 hrs by disk diffusion assay. In kind it is functional. The essentials:
as §2

The subject of experiment [14] is Bacillus subtilis. Nature of the experiment: Antimicrobial activity against Bacillus subtilis after 24 hrs by disk diffusion assay. In kind it is functional. The essentials:
as §2

The subject of experiment [15] is Fusarium solani. As to the kind of experiment: Antimicrobial activity against Fusarium solani after 7 days. In kind it is functional.
Experiment [16] relates to Candida albicans. As to the kind of experiment: Antimicrobial activity against Candida albicans after 7 days. In kind it is functional.
For experiment [17], the system named is Microsporum canis. As to the kind of experiment: Antimicrobial activity against Microsporum canis after 7 days. In kind it is functional.
In experiment [18] the test system is Nakaseomyces glabratus. Nature of the experiment: Antimicrobial activity against Candida glabrata after 7 days. In kind it is functional.
The test system of experiment [19] is Trichophyton longifusum. Nature of the experiment: Antimicrobial activity against Trichophyton longifusum after 7 days. In kind it is functional.

As for `Cc1cc(C)nc(NS(=O)(=O)c2ccc(/N=C/c3c[nH]c4ccccc34)cc2)n1`, the growth inhibition at 200 µg/mL was 75% in experiment [1], 60% in experiment [2], 28% in experiment [6] and 55% in [11]. Also, the MIC in experiment [3] is 123 µM (≈ 50 µg/mL); in [8], 247 µM (≈ 100 µg/mL). Moreover, the zone of inhibition at 1000 µg/mL was found to be 18 mm in experiment [4]; 23 mm in experiment [5]; 19 mm in [7]; 22 mm in experiment [9]; 20 mm in experiment [10]; 24 mm in [12].

On to `N=C(N)NS(=O)(=O)c1ccc(/N=C/c2c[nH]c3ccccc23)cc1`, for which the growth inhibition at 200 µg/mL amounted to 35% in experiment [1], 35% in experiment [2], 55% in experiment [6] and 30% in experiment [11]. Besides, the zone of inhibition at 1000 µg/mL in experiment [4] is 23 mm; in experiment [5], 22 mm; in experiment [7] it was 22 mm; in experiment [9], 23 mm; in experiment [10], 18 mm; in experiment [12], 23 mm. Besides, the MIC in experiment [13] is 146 µM (≈ 50 µg/mL); in experiment [8], 293 µM (≈ 100 µg/mL); in [14], 146 µM (≈ 50 µg/mL).

With `Cc1noc(NS(=O)(=O)c2ccc(/N=C/c3c[nH]c4ccccc34)cc2)c1C`, the growth inhibition at 200 µg/mL was found to be 65% in experiment [1], 45% in [2], 55% in experiment [6] and 55% in [11]. The zone of inhibition at 1000 µg/mL in experiment [4] was determined as 17 mm; in [5], 20 mm; in [7] it was 19 mm; in experiment [9] it was 20 mm; in [10], 19 mm; in experiment [12], 23 mm.

For the compound `O=S(=O)(Nc1ncccn1)c1ccc(/N=C/c2c[nH]c3ccccc23)cc1`, the growth inhibition at 200 µg/mL in [1] is 70%; in experiment [2] it was 35%; in experiment [6] it was 20%; in experiment [11] it was 25%. The zone of inhibition at 1000 µg/mL was 19 mm in experiment [4]; 19 mm in [5]; 18 mm in experiment [7]; 17 mm in experiment [9]; 20 mm in [10]; 19 mm in experiment [12].

Take `Cc1cc(NS(=O)(=O)c2ccc(/N=C/c3c[nH]c4ccccc34)cc2)no1`: the growth inhibition at 200 µg/mL in experiment [1] is 45%; in experiment [2], 25%; in experiment [6], 40%; in experiment [11] it was 45%. In addition, the zone of inhibition at 1000 µg/mL in experiment [4] was found to be 23 mm; in experiment [5] it was 19 mm; in [7] it was 20 mm; in [9] it was 19 mm; in experiment [10], 17 mm; in [12], 22 mm. For the same compound, the MIC in experiment [14] came to 263 µM (≈ 100 µg/mL).

Consider `NS(=O)(=O)c1ccc(/N=C/c2c[nH]c3ccccc23)cc1`, for which the growth inhibition at 200 µg/mL in experiment [1] is 43%; in [2], 40%; in experiment [6], 25%; in [11], 55%. Moreover, the zone of inhibition at 1000 µg/mL in experiment [4] came to 20 mm; in experiment [5], 18 mm; in [7], 18 mm; in experiment [9], 20 mm; in experiment [10], 19 mm; in [12], 21 mm.

On to `C[C@@H](O)[C@H]1C(=O)N2C(C(=O)O)=C(SCCNC=N)C[C@H]12` [IMIPENEM ANHYDROUS], for which the zone of inhibition at 1000 µg/mL stood at 28 mm in experiment [4]; 30 mm in experiment [5]; 27 mm in [7]; 27 mm in [9]; 26 mm in experiment [10]; 30 mm in experiment [12].

Consider `O=S(=O)(Nc1nccs1)c1ccc(/N=C/c2c[nH]c3ccccc23)cc1`, for which the growth inhibition at 200 µg/mL was 80% in [1], 40% in experiment [2], 60% in experiment [6] and 30% in experiment [11]. The minimal inhibitory concentration (MIC) was determined as 262 µM (≈ 100 µg/mL) in experiment [3], 131 µM (≈ 50 µg/mL) in [13] and 262 µM (≈ 100 µg/mL) in experiment [8]. The zone of inhibition at 1000 µg/mL in experiment [4] was found to be 24 mm; in experiment [5], 23 mm; in experiment [7], 23 mm; in experiment [9] it was 23 mm; in experiment [10], 20 mm; in experiment [12] it was 24 mm.

For `Clc1ccc(COC(Cn2ccnc2)c2ccc(Cl)cc2Cl)c(Cl)c1` (stereo not given) [MICONAZOLE], the minimum inhibitory concentration (MIC) came to 176 µM (≈ 73.3 µg/mL) in experiment [15]; 266 µM (≈ 111 µg/mL) in experiment [16]; 236 µM (≈ 98.4 µg/mL) in [17]; 266 µM (≈ 111 µg/mL) in [18]; 168 µM (≈ 70 µg/mL) in experiment [19].
